Assay outcomes (PubChem)
MrgX1 antagonist: antagonists of human MrgX1 receptor; MRGX1-HEK293 calcium flux, Fluo-4, BAM8-22 antagonism; active compounds read low; B-score at 10 µM; 310,000 tested, 1.3% active;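 active = calcium-response B-score plate-corrected more than 3 library SD below zero, starting fluorescence within 5 deviations, no agonist response on first addition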;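 note: peak minus trough fluorescence over baseline after final BAM8-22 challenge near maximal dose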
Target sequence (Q96LB2 whole entry, looked up): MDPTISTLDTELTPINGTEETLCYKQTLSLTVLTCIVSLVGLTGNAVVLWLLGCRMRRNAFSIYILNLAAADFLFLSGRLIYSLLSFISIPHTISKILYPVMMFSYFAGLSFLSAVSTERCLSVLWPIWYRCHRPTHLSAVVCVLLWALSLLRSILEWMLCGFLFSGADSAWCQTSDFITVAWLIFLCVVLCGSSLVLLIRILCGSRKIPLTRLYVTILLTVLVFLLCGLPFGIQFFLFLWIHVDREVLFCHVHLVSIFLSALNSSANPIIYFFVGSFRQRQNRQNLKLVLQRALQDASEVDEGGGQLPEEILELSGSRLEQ
MrgX1 PAM: human MrgX1 positive allosteric modulation, primary screen. 310,000 tested, 0.63% active. B-score at 10 µM. MrgX1-HEK293, Fluo-4 calcium flux, FDSS; active compounds read high;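 active = plate-corrected calcium response at least 3 library SD above typical, normal starting fluorescence, not activating the receptor alone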;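 note: compound read alongside a low EC10 to EC30 dose of BAM8-22 agonist; peak minus trough fluorescence over baseline measured at the second addition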
RGS4 act: potentiators or activators of RGS4; HEK293 M3R/inducible RGS4, carbachol calcium flux Fluo4; active compounds read low; B-score at 10 µM; 310,000 tested, 0.92% active; AID 463111;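 active = B-score of the integrated calcium signal more than 4 SD below the library mean, with starting fluorescence not abnormally high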;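 note: negative B-score means reduced calcium response which marks RGS4 activation or potentiation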
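Material: M3R-expressing HEK293 line, RGS4 induced by doxycycline | Schedule: Overnight RGS4 induction, 30 min dye load 37 °C, 20 min compound RT | Measured by: Fluo4 fluorescence kinetic imaging of calcium | Read-out: Integrated calcium ratio converted to B score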
RGS4 block: human RGS4 inhibition; P49798; HEK293 M3R/RGS4 inducible, Fluo-4 calcium flux; active compounds read high; triggered by carbachol at its EC20; B-score at 10 µM; 310,000 tested, 0.45% active;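 active = B-score, a plate-corrected calcium signal, over three deviations above library mean, with baseline fluorescence within five deviations of library mean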;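 note: RGS4 expression induced by doxycycline in cells with stable M3 receptor; B-score is computed from the integrated fluorescence ratio over baseline after carbachol; higher B-score means a larger calcium signal and so more RGS4 inhibition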
Target sequence (P49798 whole entry, looked up): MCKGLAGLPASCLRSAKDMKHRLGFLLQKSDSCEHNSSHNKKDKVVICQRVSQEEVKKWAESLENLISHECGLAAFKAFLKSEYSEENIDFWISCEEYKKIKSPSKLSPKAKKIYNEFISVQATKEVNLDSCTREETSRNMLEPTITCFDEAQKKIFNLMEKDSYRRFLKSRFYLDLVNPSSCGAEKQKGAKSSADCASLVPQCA
MrgX1 agonist: agonists of human MrgX1 receptor | MrgX1-HEK293 cells, Fluo-4 calcium fluorescence, agonist mode; active compounds read high | B-score at 10 µM | 310,000 tested, 0.44% active | AID 588627;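 active = calcium response B-score plate-corrected fluorescence ratio at least 3 library SD, with starting fluorescence B-score inside 5 SD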
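System: HEK293 cells stably expressing human MrgX1 receptor; Dosing: test compound in the initial addition of three; Schedule: overnight plating, then 30 min 37 °C plus 30 min room-temperature dye loading; Detection: kinetic calcium dye fluorescence, Fluo-4 NW; Controls: per-plate positive and negative controls for Z′ factor.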
* marks the source's active call; other numbers are inactive results; i = inactive; · = no result given. This is a sample that favours compounds with a hit; in the whole collection about 3.5% have one here.

SMILES	MrgX1 antagonist	MrgX1 PAM	RGS4 act	RGS4 block	MrgX1 agonist
CC(C)n1cc(/C=N/Nc2ccc(Cl)c(C(=O)O)c2)c2ccccc21	i	i	i	i	i
CCN(CC(=O)NC(C)(C)C)C(=O)CCl	i	i	i	i	i
COc1ccc(CNC(=O)[C@@H](NC(=O)C2CCN(C(=O)[C@@H](N)CCSC)CC2)C(C)C)cc1	i	i	i	i	i
Cc1ccc(-n2cc(-c3ccc([N+](=O)[O-])cc3)[nH]c2=S)c(C)c1	i	9.7*	i	i	i
CCCCCCCCCCCC(=O)c1c(O)cccc1O	i	i	-9.2*	i	i
COc1ccc(/C=C2/C(=N)N3N=C(CC(=O)N4CCCC4)SC3=NC2=O)cc1	i	i	i	i	35*
Cc1ccccc1NC1=NCC(c2ccc([N+](=O)[O-])cc2)S1 (configuration not stated)	-5.7*	i	i	i	i
C[C@]12C=CC(=O)C=C1CC[C@@H]1C2=CC[C@]2(C)[C@@H](C(=O)CN3CCN(c4cc(N5CCCC5)nc(N5CCCC5)n4)CC3)CC[C@@H]12	i	i	i	i	38*
O=C(/C(=C/c1ccccc1)n1cncn1)c1ccc(Cl)cc1Cl	i	i	i	i	27*
O=C(COc1ccc(Cl)cc1Cl)NNC(=S)NCc1ccco1	i	13*	-7.1*	i	i
Cc1ccc(C#CC[N+]2(CC#Cc3ccc(C)cc3)CCCCC2)cc1	i	i	-7.1*	i	i
Cc1ccc(S(=O)(=O)N2CC(C(=O)O)=CC[C@H]2c2ccc(Cl)cc2)cc1	i	i	·	·	i
COc1ccccc1N(Cc1cc2cccc(C)c2[nH]c1=O)C(=O)C(C)C	i	i	i	i	i
OCCC1CN(Cc2cccn2-c2ncccn2)CCN1C1CCCC1 (configuration not stated)	i	i	i	i	i
COc1nc2ccccc2nc1CCC(=O)O	i	i	i	i	i
Cc1ccc([N+](=O)[O-])cc1N(CC(=O)N1CCCCC1)S(C)(=O)=O	i	7.5*	i	i	i
CCOc1ccc(OCc2cccc(C(=O)Nc3ccc(CN4CCCCC4)cc3)c2)cc1	i	i	-7.3*	i	i
Cc1cc(C)c2cc3c(N)c(C(=O)N4CCc5ccccc5C4)sc3nc2c1	-8.5*	i	-8*	i	i
COc1ccccc1N1CCN(C(=O)c2cc3c(C)nc4ccccc4c3o2)CC1	i	i	-7.4*	i	i
Cc1cc(C)c(S(=O)(=O)N2CCCC(C(=O)NCc3ccccn3)C2)c(C)c1 (configuration not stated)	i	i	i	i	i
Cn1c(=O)c2c(nc(CN3CCc4ccccc4C3)n2Cc2ccc(Cl)cc2)n(C)c1=O	i	i	i	i	i
CCN(c1cccc2ccccc12)S(=O)(=O)c1ccc(Cl)nc1	i	i	i	i	i
O=C(O)C[C@H](O)C[C@H](O)/C=C/c1c(C2CC2)nc2ccccc2c1-c1ccc(F)cc1	·	·	-7*	i	·
O=c1oc(-c2ccccc2)cc(Cl)c1Cl	i	i	i	i	i
CCCCn1c(Cc2ccccc2)n[nH]c1=S	i	i	-7.4*	i	i
SMILES	MrgX1 antagonist	MrgX1 PAM	RGS4 act	RGS4 block	MrgX1 agonist
N/C(=N\N=C\c1cccs1)SC1CC(=O)N(c2ccc(Br)cc2)C1=O (configuration not stated)	i	i	i	i	i
Clc1ccccc1C1CC(c2ccccc2)=Nc2ccccc2N1 (configuration not stated)	i	i	-7.4*	i	i
CCN(CC)CCN1C(=O)/C(=C\c2ccc(Cl)c([N+](=O)[O-])c2)SC1=Nc1ccc(OC)cc1	i	i	i	27*	i
O=C(Nc1ccc(C(O)(C(F)(F)F)C(F)(F)F)cc1)c1ccc(Cl)c([N+](=O)[O-])c1	i	i	-8.8*	i	i
O=C(Nc1cc(C(F)(F)F)cc(C(F)(F)F)c1)Nc1cnn(-c2ccc([N+](=O)[O-])cc2)c1C(F)(F)F	-7*	i	i	i	i
CC1(C)CC(=O)C(C(c2ccc(Br)cc2)C2C(=O)CC(C)(C)CC2=O)C(=O)C1	i	i	i	i	41*
S=C(NCc1cccnc1)Nc1cccc(Cl)c1	i	i	i	i	i
Cc1ccc(OCCn2ccnc2)c([N+](=O)[O-])c1	i	11*	i	i	i
COc1ccc(/C(C)=N/NC(=O)c2ccc(NS(=O)(=O)c3cccs3)cc2)cc1	i	i	i	i	i
Cc1ccc(CN2CC(C(=O)Nc3ccc(F)c([N+](=O)[O-])c3)CC2=O)cc1 (configuration not stated)	i	i	i	i	i
O=C(Nc1ccc(C(=O)N2CCC(N3CCOCC3)CC2)cc1)c1ccc(Br)o1	i	i	·	·	i
Cc1ccc(NC(=O)c2cccc(NC(=O)/C=C/c3ccco3)c2)cc1C	i	i	-9.6*	i	i
Clc1ccccc1CN(Cc1ccccc1)C(c1cccs1)c1nnnn1C1CCCC1 (configuration not stated)	-5.7*	i	i	i	i
CCOCCCNC(=O)CCn1nc(-c2ccc(Cl)cc2)ccc1=O	i	i	i	i	i
COc1cc(-c2nc3cc(C)ccn3c2NC2CCCCC2)ccc1-c1ccc(C(C)=O)cc1	i	i	i	i	i
OC(COc1ccccc1Cl)CN1CCN(CC(O)COc2ccccc2Cl)CC1 (configuration not stated)	i	i	-7.7*	i	i
Clc1ccc(OCCN2CCOCC2)cc1	i	i	i	i	i
CCCC(C)c1nnc(NC(=O)C2CC(=O)N(CCc3ccc(F)cc3)C2)s1 (configuration not stated)	i	i	i	i	i
